KDM4C inh: inhibitors of GASC-1 (KDM4C) histone demethylase, primary screen, biochemical, single concentration HTS | GST-KDM4C 2-372, H3K9me3 peptide, LANCE TR-FRET | inhibition, % at 12.5 µM | AID 720574, 2013 | 0.15% of 96,000 active;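 active = mean replicate inhibition above about 25%, with at least 55% of replicates also reaching it, limit read from the data, passing the limit was not always enough; inconclusive = only one of those two conditions met; inactive = neither condition met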
Target sequence (Q9H3R0 2-372 limits assumed): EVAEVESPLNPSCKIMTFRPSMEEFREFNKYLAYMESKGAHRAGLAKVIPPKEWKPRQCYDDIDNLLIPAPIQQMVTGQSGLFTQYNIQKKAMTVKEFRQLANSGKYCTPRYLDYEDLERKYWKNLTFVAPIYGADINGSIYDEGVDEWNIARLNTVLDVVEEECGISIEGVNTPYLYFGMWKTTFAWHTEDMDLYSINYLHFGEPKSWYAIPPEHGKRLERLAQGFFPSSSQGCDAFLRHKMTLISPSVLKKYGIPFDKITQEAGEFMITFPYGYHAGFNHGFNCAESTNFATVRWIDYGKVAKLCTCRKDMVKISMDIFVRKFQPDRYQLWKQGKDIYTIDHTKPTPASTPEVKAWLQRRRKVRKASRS
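Material: GST-tagged GASC-1 (JMJD2C) catalytic fragment, aa 2-372 / Quantity: enzyme final amount 10 nM / Medium: HEPES buffer, pH 7.5, plus ascorbate / Doses: one test concentration per compound / Incubation: 30 min reaction, 60 min detection, RT / Measured by: LANCE TR-FRET / Read-out: inhibition from TR-FRET ratio decrease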
T cruzi growth-1: T. cruzi intracellular proliferation inhibitors, primary screen, cell-based, beta-gal Tulahuen parasites, NIH3T3 host, luminescence. T. cruzi beta-gal in NIH3T3, GalScreen luminescence, 90 h. inhibition, % at 8.34 µM. AID 624255, 2012. 5.9% of 77,000 active;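 active = mean inhibition above about 93%, with at least 55% of replicates each passing it, limit read from the data, passing the limit was not always enough; inconclusive = only one of those two conditions holds; inactive = neither condition holds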
IDH1 mut inh: inhibitors of IDH1 R132H reductase, primary screen, biochemical, plate reader, single point. Isocitrate dehydrogenase [NADP] cytoplasmic (Homo sapiens), O75874. 0.18% of 70,000 active. inhibition, % at 10 µM. diaphorase/resazurin fluorescence, 60 min; in the data active = inhibition above about 34%; inconclusive = no clear call, values can overlap the other calls; inactive = below about 11%;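 also: 0% = DMSO and 100% = no enzyme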
T cruzi growth-2: T. cruzi intracellular proliferation inhibitors, confirmation, cell-based, NIH3T3 host, beta-gal parasite, luminescence, cherry-pick | shares compounds with T cruzi growth-1 | T. cruzi beta-gal in NIH3T3, GalScreen luminescence, 90 h | inhibition, % at 8.35 µM | 72% of 5,600 active;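 active = mean replicate inhibition above about 95% and at least 55% of replicates individually reaching it, limit read from the data; inconclusive = only one of the two criteria is met; inactive = neither criterion is met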
T cruzi growth-3: inhibitors of intracellular T. cruzi replication, confirmation, NIH3T3 host cells, beta-gal parasites, cherry-pick, set 2; inhibition, % at 2.09 µM; 21% of 5,600 active; shares compounds with T cruzi growth-1; T. cruzi beta-gal in NIH3T3, GalScreen luminescence, 90 h;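 active = mean inhibition above about 95%, with at least 55% of replicates also reaching it, limit read from the data; inconclusive = meets just one of the two conditions; inactive = meets neither condition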;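 also: plate controls were neutral control median for no effect and positive control median for full effect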
3T3 cytotox: cytotoxicity in mouse NIH/3T3 fibroblasts, confirmation, cytotoxicity control for T. cruzi proliferation inhibitor project, cell-based, cherry-pick, single point; NIH/3T3 viability, CellTiter-Glo ATP luminescence, 90 h; AID 651742, 2012; shares compounds with T cruzi growth-1; 14% of 5,600 active; cytotoxicity (signal decrease), % at 8.35 µM;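 active = mean signal decrease across replicates above about 35% based on untreated-well scatter, with enough replicates individually passing, limit read from the data; inconclusive = no rule stated though some were filed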;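 also: 0% = median of neutral control wells and 100% = median of positive control wells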
3T3 cytotox 2: NIH/3T3 fibroblast cytotoxicity, confirmation, cytotoxicity control, cell-based, cherry-pick, single point, set 2. inhibition, % at 24.9 µM. AID 651744, 2012. NIH/3T3 viability, CellTiter-Glo ATP luminescence, 90 h. 56% of 5,600 active. shares compounds with T cruzi growth-1;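 active = mean loss of cell viability signal at or above a set limit, and enough replicates individually reaching it; inconclusive = meets only the mean limit or only the replicate share; inactive = meets neither condition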;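 also: 0% = median of neutral control wells and 100% = median of positive control wells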
Active calls of the source: *; u = inconclusive; x = no result shown. Many of the other results were omitted from the sample, so hits are more common in it than they were.

SMILES	KDM4C inh	T cruzi growth-1	IDH1 mut inh	T cruzi growth-2	T cruzi growth-3	3T3 cytotox	3T3 cytotox 2
Cc1c(NC(=O)COc2ccc(Cl)cc2Cl)cccc1-c1nc2cc(Cl)ccc2o1	x	x	0	x	x	x	x
Cc1cccc(-c2ccc([C@@H]3[C@@H](CO)N4CCCCN(C(=O)c5cccnc5)C[C@@H]34)cc2)c1	-1	100*	x	32	-7	2	19
C[C@@H]1CN([C@H](C)CO)S(=O)(=O)c2ccc(-c3cccnc3)cc2O[C@@H]1CN(C)Cc1cccnc1	-1	42	x	x	x	x	x
N#Cc1cccc(-c2ccc([C@@H]3[C@H](CO)N4CCCCN(C(=O)Nc5ccccc5)C[C@@H]34)cc2)c1	-1	98*	x	108*	88	36*	106*
Nc1nc(SCC(=O)c2ccc3c(c2)OCCO3)n[nH]1	x	x	0	x	x	x	x
C[C@@H]1CCCCO[C@H](CN(C)S(=O)(=O)c2cccs2)[C@H](C)CN([C@@H](C)CO)C(=O)c2cc(NS(=O)(=O)c3ccc(Cl)cc3)ccc2O1	0	95*	0	102*	82	-3	14
C[C@H]1CN([C@@H](C)CO)C(=O)c2cccc(NC(=O)c3ccncc3)c2O[C@H]1CN(C)Cc1ccncc1	-1	50	x	x	x	x	x
C[C@@H]1CN([C@@H](C)CO)S(=O)(=O)c2ccc(C3=CCCCC3)cc2O[C@H]1CN(C)C(=O)C1CC1	0	57	x	x	x	x	x
COc1ccc(S(=O)(=O)Nc2ccc3c(c2)CC(=O)N([C@H](C)CO)C[C@@H](C)[C@H](CN(C)Cc2ccc4c(c2)OCO4)O3)cc1	14	109*	0	108*	53	1	8
N#C[C@H]1[C@@H](c2ccc(C#CC3CCCC3)cc2)[C@H](CO)N1C(=O)c1cccc(F)c1	-1	x	x	x	x	x	x
CC(C)CC#Cc1ccc2c(c1)O[C@@H](CN(C)Cc1ccc(F)cc1)[C@H](C)CN([C@@H](C)CO)S2(=O)=O	-2	36	x	x	x	x	x
OC[C@@H]1[C@H](c2ccc(C#CC3CCCC3)cc2)[C@H]2CN(CCC(F)(F)F)CCCCN12	0	101*	x	89	109*	58*	105*
O=C(Nc1cc(F)ccc1F)N1CCCCN2[C@H](CO)[C@H](c3ccc(-c4ccncc4)cc3)[C@H]2C1	-1	101*	x	111*	80	7	19
C[C@@H]1CN([C@@H](C)CO)C(=O)Cc2cc(NC(=O)Nc3ccc(C(F)(F)F)cc3)ccc2O[C@H]1CN(C)Cc1ccc2c(c1)OCO2	-2	93	0	x	x	x	x
C[C@@H]1CCCCO[C@@H](CN(C)C(=O)Nc2ccc(F)cc2)[C@H](C)CN([C@@H](C)CO)C(=O)c2cc(NC(=O)Nc3cccc4ccccc34)ccc2O1	-2	91	2	x	x	x	x
C[C@@H]1CN([C@@H](C)CO)C(=O)c2cc(NC(=O)CCCCCC(=O)Nc3ccccc3N)ccc2O[C@@H]1CN(C)C(=O)Nc1ccc(F)cc1	0	x	x	x	x	x	x
C[C@H]1CCCCO[C@@H](CN(C)C(=O)Nc2cccc3ccccc23)[C@@H](C)CN([C@@H](C)CO)C(=O)c2cc(NS(=O)(=O)c3ccc(F)cc3)ccc2O1	1	109*	0	107*	70	-16	0
C[C@@H]1CN([C@@H](C)CO)S(=O)(=O)c2ccc(C#CCC3CCCC3)cc2O[C@@H]1CN(C)C(=O)CC1CC1	-4	120*	-3	89	94	25	107*
CO[C@H]1CN(C)C(=O)c2ccc(NC(=O)NC(C)C)cc2OC[C@@H](C)N(Cc2ccccn2)C[C@@H]1C	2	100*	0	60	-42	15	7
COc1ccc(NC(=O)c2ccco2)cc1NC(=S)NC(=O)c1ccc(-c2cccc(Cl)c2)o1	x	x	0	x	x	x	x
COc1ccc(CN(C)C[C@@H]2OCCCC[C@H](C)Oc3ccc(NC(=O)Nc4ccc(OC)cc4)cc3C(=O)N([C@@H](C)CO)C[C@H]2C)cc1	1	-2	x	x	x	x	x
CS(=O)(=O)N(CC(=O)Nc1ccc(Cl)c(C(F)(F)F)c1)c1cccc([N+](=O)[O-])c1	x	x	0	x	x	x	x
C[C@H]1CN([C@@H](C)CO)C(=O)c2cc(/C=C/c3ccccc3)cnc2O[C@H]1CN(C)Cc1ccccc1	-3	62	0	x	x	x	x
COc1ccc(NC(=O)COc2ccc(C(C)C)cc2Br)c([N+](=O)[O-])c1	x	x	0	x	x	x	x
C=CCSc1n[nH]c(=O)n1-c1cccc(Cl)c1	x	x	0	x	x	x	x
SMILES	KDM4C inh	T cruzi growth-1	IDH1 mut inh	T cruzi growth-2	T cruzi growth-3	3T3 cytotox	3T3 cytotox 2
CN1C(=O)c2cc(NC(=O)c3cnccn3)ccc2OC[C@@H]2O[C@@H](CC(=O)N[C@@H]3CCN(Cc4ccccc4)C3)CC[C@H]21	-1	101*	x	101*	48	0	-8
O=C(c1cnccn1)N1CC[C@@H]2[C@@H](CO)Nc3ccc(-c4cccc(F)c4)cc3[C@@H]21	-4	85	x	x	x	x	x
COc1cccc(S(=O)(=O)N2CCCCN3[C@@H](CO)[C@@H](c4ccc(C#CC5CC5)cc4)[C@@H]3C2)c1	-1	53	x	x	x	x	x
N#C[C@@H]1[C@H](c2ccc(C3=CCCCC3)cc2)[C@H](CO)N1C(=O)Nc1ccccc1F	-3	102*	x	110*	59	-5	15
C[C@@H]1CN([C@H](C)CO)C(=O)c2cc(NS(=O)(=O)c3ccc(Cl)cc3)ccc2O[C@@H](C)CCCCO[C@@H]1CN(C)S(=O)(=O)c1ccc(F)cc1	7	105*	x	104*	109*	-40	10
C/C=C/c1ccc2c(c1)O[C@H](CN(C)C(=O)Nc1ccc(F)cc1)[C@@H](C)CN([C@@H](C)CO)S2(=O)=O	3	7	0	x	x	x	x
C[C@@H]1CN([C@@H](C)CO)S(=O)(=O)c2ccc(C3=CCCC3)cc2O[C@H]1CN(C)CC1CC1	-2	93	0	x	x	x	x
C[C@@H](O)C#Cc1ccc([C@@H]2[C@H](CO)N3CCCCN(C(=O)c4ccncc4)C[C@@H]23)cc1	2	1	x	x	x	x	x
